Screening results as filed in PubChem.
This is a sample that favours compounds with a hit; in the whole collection about 9.6% have one here.
b-catenin transl: beta-catenin nuclear translocation modulation | nuclear translocation activity, % at 5 µM | hit rate 0.3% among 190,000 | HeLa beta-catenin nuclear translocation, immunofluorescence imaging;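 active means nuclear translocation activity above 50% at 5 µM, with a well cell count of 50 or more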;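 further: per-cell ratio of nuclear to cytoplasmic median beta-catenin stain intensity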
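Read-out: Nuclear/cytoplasmic beta-catenin signal ratio, % activation | Assay system: Human HeLa cell line | Times: 24 h compound exposure at 37°C, 5% CO2 | Signal: Fluorescence imaging of beta-catenin antibody stain plus DAPI | Dosing: 5 µM primary, 0.02–20 µM confirmation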
APP transl inh: APP translation inhibition; SH-SY5Y APP 5'UTR-luciferase reporter, luminescence; inhibition, % at 2 µM; hit rate 0.82% among 190,000;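 active means inhibition above a set limit, derived from the sample mean plus 3 SD, cut at about 45% in these data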
L major viab: Leishmania major promastigote growth inhibition | Leishmania major promastigotes, resazurin fluorescence viability | inhibition, % at 10 µM | hit rate 9% among 200,000; in the data active means inhibition above about 50%;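 further: promastigotes grown with compound for 44 hours at 28 °C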
MT stabilizer: stabilizes microtubules in HeLa cells | HeLa tubulin immunostaining HCS, 24 h; share of cells brighter than vehicle mean+2SD | % tubulin-high responders, % at 10 µM | hit rate 0.83% among 200,000;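 active means plate Z-score above 3 for both tubulin-high and condensed-nucleus cell shares, with cell loss under 80%, at 10 µM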;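 further: anti alpha tubulin signal scored within the nucleus-defined area of each cell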
BaF3 parental: parental Ba/F3 viability inhibition as JAK2V617F counter-screen; hit rate 1.1% among 220,000; CellTiter-Glo ATP luminescence; inhibition, % at 5.6 µM;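 active means inhibition above a per-campaign cutoff, the mean inhibition of all tested compounds plus 3 SD, cut at about 27% in these data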
Ba/F3 V617F tox: lowers viability of Ba/F3 cells expressing EpoR and JAK2V617F; AID 1446; hit rate 1.1% among 220,000; inhibition, % at 5.6 µM; ATP luminescence;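 active means inhibition above the campaign mean plus 3 SD over all tested compounds, cut at about 24% in these data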;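 further: cytokine-independent growth of Ba/F3 cells driven by EpoR plus mutant JAK2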
A number is an active result; n = inactive; x = no result shown.

SMILES	b-catenin transl	APP transl inh	L major viab	MT stabilizer	BaF3 parental	Ba/F3 V617F tox
Nc1cc(Cl)ccc1N1CCCC1	n	n	n	n	55	42
CC(Oc1ccc(Cl)cc1Cl)C(=O)Nc1ccc(OCC(=O)O)cc1 (stereo not drawn)	n	n	n	n	n	n
Cc1cc2c3c(c1)C1(SCC(=O)N1c1ccc(F)cc1)C(=O)N3C(C)(C)CC2C (stereo not drawn)	n	n	61.1	n	n	n
O=C(NCc1ccccc1)Nc1cccn(Cc2cccc(F)c2)c1=O	n	n	n	n	n	n
CCCNC(=S)NC1CC2CCC(C1)N2Cc1ccccc1 (stereo not drawn)	x	n	66.0	n	n	n
CCN(CC)CCCNC1=C(Cl)C(=O)c2ccccc2C1=O	n	n	99.8	43.2	n	n
O=C(NCc1ccco1)c1ccc(CNc2c(N3CCCCC3)c(=O)c2=O)cc1	n	n	n	n	n	n
O=C(Nc1cc2c(oc1=O)CCCC2=O)c1ccc(Cl)cc1	n	n	n	n	n	n
CCOC(=O)c1oc2ccccc2c1CN1CCN(C)CC1	n	n	n	n	n	n
O=C(c1cnccn1)N(Cc1ccco1)C1(C(=O)NC2CCCC2)CCCCC1	x	n	n	n	n	n
CCC(O)C1CCN(C(=O)c2cc(COc3ccc4ncccc4c3)on2)CC1 (stereo not drawn)	n	n	n	n	68	47
O=C1CSC(=S)N1CC1CCCO1 (stereo not drawn)	n	n	81	n	n	n
COc1cc(C(=O)NC(=S)NNC(=O)c2cnccn2)cc(OC)c1OC	n	n	100	n	n	n
Nc1ccc(N2CCN(c3cccc(Cl)c3)CC2)cc1	x	n	89	n	n	n
COc1cc(/C=N/NC(=O)CCN2CCN(Cc3ccccc3)CC2)cc(OC)c1OC	n	n	52	n	n	n
COc1ccc(-n2cnnc2SCC(=O)NC2CCCc3ccccc32)cc1 (stereo not drawn)	x	n	68.5	n	n	n
CN(C)S(=O)(=O)c1cccc(NC(=O)CSc2nc3c(cc2C#N)C(=O)CC(C)(C)C3)c1	n	n	n	24	n	n
CN(C)CCNc1nc2sc3c(c2c(=O)n1-c1ccc(F)cc1)CCCCC3	n	x	x	x	n	n
Cc1ccc(/C=C/C(=O)Nc2nnc(SCc3ccc(C#N)cc3)s2)o1	n	n	n	n	n	n
COc1ccc(C(=O)c2ccc(N3CCN(C(=O)c4ccc(F)cc4)CC3)c(F)c2)cc1Br	x	n	n	n	n	n
CCS(=O)(=O)N1CCN(c2ccc([N+](=O)[O-])c(NC(C)c3ccccc3)c2)CC1 (stereo not drawn)	n	n	n	n	n	n
OC1(c2cccc(C(F)(F)F)c2)CCN(Cc2nc(-c3cnccn3)no2)CC1	n	n	78	n	n	n
CCOC(=O)c1ccc(NC(=O)Cn2ncc(Cl)c(Cl)c2=O)cc1	x	96	96	n	63	56
Cc1ccc(C2CC(c3cccs3)=NN2S(=O)(=O)c2ccc(C)cc2)cc1 (stereo not drawn)	n	n	n	n	n	n
Cc1ccoc1C(=O)NCCNc1ccc(Cl)cc1[N+](=O)[O-]	n	n	83	n	n	n
SMILES	b-catenin transl	APP transl inh	L major viab	MT stabilizer	BaF3 parental	Ba/F3 V617F tox
CC(C)CCSc1nc2[nH]ncc2c(=O)[nH]1	n	n	n	n	n	n
O=Cc1cc2ccccc2nc1SCCCF	n	n	58	n	n	n
COc1cccc(OC)c1C(=O)N1CCN(Cc2ccc3c(c2)OCO3)CC1	n	n	n	n	n	n
CC(C)=CCN1CCN(Cc2nc(-c3ccc(F)cc3)cs2)CC1CCO (stereo not drawn)	n	x	x	x	n	n
O=C(NCCCN1CCc2ccccc2C1)Nc1ccc(Br)cc1	x	n	95	n	n	n
CCCC(=O)NC(c1ccc(N(C)C)cc1)c1c(O)ccc2ccccc12 (stereo not drawn)	x	n	100	n	n	n
CCCCOc1c(Cl)cc(CNC(C)(C)CO)cc1OCC	x	n	n	n	n	n
COc1ccc(NC(=O)CC2C(=O)N(C)C(=S)N2Cc2cccs2)cc1 (stereo not drawn)	n	n	54	n	n	n
O=S(=O)(c1cc(Cl)ccc1Cl)N1CCN(Cc2ccc3c(c2)OCO3)CC1	n	n	n	n	n	n
COc1ccc(C)cc1S(=O)(=O)NC1CCCCC1C (stereo not drawn)	n	n	n	n	n	n
Cc1ccc2nc(NC(=O)C3CCN(S(=O)(=O)c4cccc5nsnc45)CC3)sc2c1	n	n	n	n	n	n
Cc1ccc2nc3c(c(C(=O)OC4CCOC4=O)c2c1)CCCC3 (stereo not drawn)	n	n	n	n	n	n
CC(C)CC(NS(=O)(=O)c1ccc2c(c1)oc(=O)n2C)C(=O)N1CC=C(c2ccccc2)CC1 (stereo not drawn)	n	n	86	n	n	n
COC(=O)c1c(NC(=O)CSc2ccccc2N)sc(C)c1C	n	n	n	n	n	n
COc1cccc(-c2cc(C(F)(F)F)nc(-n3ccc([N+](=O)[O-])n3)n2)c1	n	n	n	n	n	n
CCCCNC(=O)c1onc(CSc2ccc(Cl)cc2)c1C(=O)O	n	n	n	n	n	n
CCCn1c(N2CCC(Cc3ccccc3)CC2)nc2c1c(=O)[nH]c(=O)n2C	n	n	n	n	n	n
COc1ccc(CN2CC(=O)N(c3ccc(C)c(C)c3)C2=S)cc1OC	n	n	51.9	n	n	n
Cc1cc(C)c(NC(=O)CS(=O)CC(=O)Nc2ccc(F)cc2F)c(C)c1 (stereo not drawn)	n	x	x	x	n	n
CC(C)(C)OC(=O)N1CCN(C(=O)c2cccnc2Cl)CC1	n	n	n	n	n	n
O=C(CCNC(=O)c1ccccc1Cl)OCC(=O)c1ccccc1	n	n	n	n	n	n
COc1ccc(C(=O)N2CCN(C(=O)c3cc(OC)c(OC)c(OC)c3)CC2)cc1	x	n	n	n	n	n
CC1CCc2c(sc(NC(=O)Cn3cnc([N+](=O)[O-])n3)c2C(N)=O)C1 (stereo not drawn)	n	n	n	n	n	n
O=C(c1nc2ncccn2n1)N1CCN(c2ccccc2)CC1	n	n	89.8	n	n	n
Cc1ccc(-c2c(C)n([O-])c3c([n+]2=O)CCCC3)o1	n	n	n	n	n	n
SMILES	b-catenin transl	APP transl inh	L major viab	MT stabilizer	BaF3 parental	Ba/F3 V617F tox
O=C(CSc1ccc2ccccc2c1)NC1CCCc2ccccc21 (stereo not drawn)	n	n	n	n	n	n
c1ccc(-c2nc(N3CCNCC3)nc3ccccc23)cc1	x	n	100	n	n	n
CCN1CCCc2cc(CN(CCN3CCOCC3)C(=S)Nc3cccc(OC)c3)ccc21	n	n	n	n	n	n
C=CCn1c(SCc2ccc(C(=O)OC)cc2)nnc1-c1sc(N)nc1C	n	n	n	n	n	n
COc1ccc(N2C(=O)CSC23C(=O)N2c4c(cccc43)C(C)=CC2(C)C)cc1 (stereo not drawn)	x	n	100	n	n	n
COCCSc1nnc(NC(=O)c2ccc(NC(=O)C(C)C)cc2)s1	n	n	n	n	n	n
